Results as given in ChEMBL document CHEMBL1135742, “Modification of the structure of a metallopeptide: synthesis and biological evaluation of (111)In-labeled DOTA-conjugated rhenium-cyclized alpha-MSH analogues” (J Med Chem, 2002).

Legend:
Assay type in all cases: functional, organism-based
[1] = organism: Mus musculus; assay: Uptake Ratio of Tumor/kidneys (each in % ID/g) in B16/F1 Murine Melanoma-Bearing C57 Mice at 2 h; conditions: Kidney
Outline: (§1)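 C57 BL/6 female mice (7–8 weeks) carried B16/F1 tumours from 1×10^6 cells given s.c. in the right flank; tumours were ~500 mg at 9–10 days. Each mouse received […] of HPLC-purified, neutralized 111In-DOTA peptide via the tail vein. Mice were killed at 0.5, 2, 4 or 24 h pi. Tissues were weighed and γ-counted, expressed as % ID/g; ratios were tumor/tissue % ID/g.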

[2] = organism: Mus musculus; assay: Radioactivity uptake in the tumor was expressed as a percentage of the injected radioactive dose per gram of tissue (% ID/g) in B16/F1 Murine Melanoma-Bearing C57 Mice at 24 h; outline: as §1
[3] = organism: Mus musculus; assay: Radioactivity uptake in the blood was expressed as a percentage of the injected radioactive dose per gram of tissue (% ID/g) in B16/F1 Murine Melanoma-Bearing C57 Mice at 2 h; outline: as §1
[4] = organism: Mus musculus; assay: Radioactivity uptake in the muscle was expressed as a percentage of the injected radioactive dose per gram of tissue (% ID/g) in B16/F1 Murine Melanoma-Bearing C57 Mice at 2 h; outline: as §1
[5] = organism: Mus musculus; assay: Radioactivity uptake in the heart was expressed as a percentage of the injected radioactive dose per gram of tissue (% ID/g) in B16/F1 Murine Melanoma-Bearing C57 Mice at 4 h; outline: as §1
[6] = organism: Mus musculus; assay: Radioactivity uptake in the muscle was expressed as a percentage of the injected radioactive dose per gram of tissue (% ID/g) in B16/F1 Murine Melanoma-Bearing C57 Mice at 4 h; outline: as §1
[7] = organism: Mus musculus; assay: Radioactivity uptake in the heart was expressed as a percentage of the injected radioactive dose per gram of tissue (% ID/g) in B16/F1 Murine Melanoma-Bearing C57 Mice at 2 h; outline: as §1
[8] = organism: Mus musculus; assay: Uptake Ratio of Tumor/kidneys (each in % ID/g) in B16/F1 Murine Melanoma-Bearing C57 Mice at 4 h; conditions: Kidney; outline: as §1
[9] = organism: Mus musculus; assay: Radioactivity uptake in the tumor was expressed as a percentage of the injected radioactive dose per gram of tissue (% ID/g) in B16/F1 Murine Melanoma-Bearing C57 Mice at 0.5 h; outline: as §1
[10] = organism: Mus musculus; assay: Uptake Ratio of Tumor/liver (each in % ID/g) in B16/F1 Murine Melanoma-Bearing C57 Mice at 0.5 h; outline: as §1
[11] = organism: Mus musculus; assay: Radioactivity uptake in the pancreas was expressed as a percentage of the injected radioactive dose per gram of tissue (% ID/g) in B16/F1 Murine Melanoma-Bearing C57 Mice at 2 h; outline: as §1
[12] = organism: Mus musculus; assay: Radioactivity uptake in the tumor was expressed as a percentage of the injected radioactive dose per gram of tissue (% ID/g) in B16/F1 Murine Melanoma-Bearing C57 Mice at 4 h; outline: as §1
[13] = organism: Mus musculus; assay: Uptake Ratio of Tumor/liver (each in % ID/g) in B16/F1 Murine Melanoma-Bearing C57 Mice at 2 h; outline: as §1
[14] = organism: Mus musculus; assay: Radioactivity uptake in the blood was expressed as a percentage of the injected radioactive dose per gram of tissue (% ID/g) in B16/F1 Murine Melanoma-Bearing C57 Mice at 4 h; outline: as §1
[15] = organism: Mus musculus; assay: Radioactivity uptake in the kidneys was expressed as a percentage of the injected radioactive dose per gram of tissue (% ID/g) in B16/F1 Murine Melanoma-Bearing C57 Mice at 4 h; conditions: Kidney; outline: as §1
[16] = organism: Mus musculus; assay: Radioactivity uptake in the liver was expressed as a percentage of the injected radioactive dose per gram of tissue (% ID/g) in B16/F1 Murine Melanoma-Bearing C57 Mice at 24 h; outline: as §1
[17] = organism: Mus musculus; assay: Uptake Ratio of Tumor/muscle (each in % ID/g) in B16/F1 Murine Melanoma-Bearing C57 Mice at 24 h; conditions: Muscle tissue
Outline: (§2)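 Female C57 BL/6 mice, 7–8 weeks old, carried subcutaneous right-flank B16/F1 tumors from 1×10^6 cells and were used 9–10 days later at ~500 mg tumor weight. Each received […] of HPLC-purified, pH-neutralized ¹¹¹In-DOTA peptide by tail vein. Tumor and organs were excised at the stated time, weighed and γ-counted. Each tissue was taken as % ID/g, and tumor/normal-tissue ratios were formed from these values.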

[18] = organism: Mus musculus; assay: Radioactivity uptake in the heart was expressed as a percentage of the injected radioactive dose per gram of tissue (% ID/g) in B16/F1 Murine Melanoma-Bearing C57 Mice at 24 h; outline: as §1
[19] = organism: Mus musculus; assay: Radioactivity uptake in the kidneys was expressed as a percentage of the injected radioactive dose per gram of tissue (% ID/g) in B16/F1 Murine Melanoma-Bearing C57 Mice at 0.5 h; conditions: Kidney; outline: as §1
[20] = organism: Mus musculus; assay: Uptake Ratio of Tumor/muscle (each in % ID/g) in B16/F1 Murine Melanoma-Bearing C57 Mice at 0.5 h; conditions: Muscle tissue; outline: as §2
[21] = organism: Mus musculus; assay: Uptake Ratio of Tumor/muscle (each in % ID/g) in B16/F1 Murine Melanoma-Bearing C57 Mice at 2 h; conditions: Muscle tissue; outline: as §2
[22] = organism: Mus musculus; assay: Uptake Ratio of Tumor/blood (each in % ID/g) in B16/F1 Murine Melanoma-Bearing C57 Mice at 4 h; outline: as §1
[23] = organism: Mus musculus; assay: Radioactivity uptake in the heart was expressed as a percentage of the injected radioactive dose per gram of tissue (% ID/g) in B16/F1 Murine Melanoma-Bearing C57 Mice at 0.5 h; outline: as §1
[24] = organism: Mus musculus; assay: Uptake of [111In]-labeled compound in lung at 2 hr pi in the presence of […]
Outline: (§3)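 C57 BL/6 female mice, 7–8 weeks old, inoculated s.c. in right flank with 1×10^6 B16/F1 melanoma cells. Used 9–10 days later at tumor weight ~500 mg. […] HPLC-purified 111In-DOTA peptide (neutral pH) given via tail vein, with or without […]. Killed 2 h pi. Tissues weighed and gamma-counted. Uptake expressed as % ID/g.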

[25] = organism: Mus musculus; assay: Uptake of [111In]-labeled compound in lung at 2 hr pi in the absence of […]; outline: as §3
[26] = organism: Mus musculus; assay: Uptake of [111In]-labeled compound in pancreas at 2 hr pi in the absence of 10 mg NDP; outline: as §3
[27] = organism: Mus musculus; assay: Uptake of [111In]-labeled compound in blood at 2 hr pi in the presence of […]; outline: as §3
[28] = organism: Mus musculus; assay: Uptake of [111In]-labeled compound in liver at 2 hr pi in the presence of […]; outline: as §3
[29] = organism: Mus musculus; assay: Uptake of [111In]-labeled compound in blood at 2 hr pi in the absence of […]; outline: as §3
[30] = organism: Mus musculus; assay: Uptake of [111In]-labeled compound in tumor at 2 hr pi in the absence of […]; outline: as §3
[31] = organism: Mus musculus; assay: Uptake of [111In]-labeled compound in liver at 2 h pi in the absence of […]; outline: as §3
[32] = organism: Mus musculus; assay: Uptake of [111In]-labeled compound in spleen at 2 hr pi in the absence of 10 mg NDP; outline: as §3
[33] = organism: Mus musculus; assay: Uptake of [111In]-labeled compound in muscle at 2 hr pi in the absence of […]; conditions: Muscle tissue; outline: as §3
[34] = organism: Mus musculus; assay: Uptake of [111In]-labeled compound in heart at 2 hr pi in the absence of […]; outline: as §3

Row | Substance | Uptake ratio [1] | ID/g [2] | ID/g [3] | ID/g [4] | ID/g [5] | ID/g [6] | ID/g [7] | Uptake ratio [8] | ID/g [9] | Uptake ratio [10] | ID/g [11] | ID/g [12] | Uptake ratio [13] | ID/g [14] | ID/g [15] | ID/g [16] | Uptake ratio [17] | ID/g [18] | ID/g [19] | Uptake ratio [20] | other results
1 | Ac-Lys(DOTA)-ReCCEHdFRWCKPV-NH2 | 0.46 | 3.54% | 0.09% | 0.02% | 0.029% | 0.017% | 0.08% | 0.28 | 7.15% | 10.7 | 0.074% | 6.01% | 33.3 | 0.082% | 19% | 0.28% | 13.3 | 0.13% | 23.4% | 17.6 | Uptake ratio [21]: 468; Uptake ratio [22]: 88.7; ID/g [23]: 0.86%
2 | DOTA-ReCCEHdFRWCKPV-NH2 | 1.3 | 4.86% | 0.065% | 0.047% | 0.12% | 0.093% | 0.066% | 1.1 | 10.4% | 18.4 | 0.048% | 9.46% | 49.9 | 0.034% | 9.27% | 0.16% | 173 | 0.13% | 13% | 27.8 | Uptake ratio [21]: 319; Uptake ratio [22]: 490; ID/g [23]: 0.72%
3 | DOTA-ReCCEHdFRWCKPV-OH | 1.1 | 3.14% | 0.11% | 0.054% | 0.12% | 0.035% | 0.058% | 1.1 | 10.4% | 23.1 | 0.03% | 9.27% | 63 | 0.056% | 8.7% | 0.17% | 26.8 | 0.15% | 11.5% | 27.9 | Uptake ratio [21]: 174; Uptake ratio [22]: 200; ID/g [23]: 0.68%
4 | DOTA-ReCCEHdFRWCKPVD-OH | 1.1 | 2.48% | 0.05% | 0.13% | 0.054% | 0.047% | 0.07% | 0.91 | 8.96% | 20.7 | 0.029% | 7.32% | 51.3 | 0.051% | 8.13% | 0.19% | 27.3 | 0.017% | 11.5% | 38.2 | Uptake ratio [21]: 102; Uptake ratio [22]: 199; ID/g [23]: 0.44%
5 | DOTA-ReCCEHdFRWCRPV-NH2 | 2 | 8.19% | 0.21% | 0.03% | 0.054% | 0.086% | 0.07% | 2.5 | 16.6% | 25.2 | 0.08% | 17.4% | 45.7 | 0.085% | 7.37% | 0.32% | 42.2 | 0.36% | 9.31% | 47.4 | ID/g [24]: 0.44%; ID/g [25]: 0.3%; ID/g [26]: 0.08%; ID/g [27]: 0.27%; ID/g [28]: 1.61%; ID/g [29]: 0.21%; ID/g [30]: 17.3%; ID/g [31]: 0.38%; ID/g [32]: 0.27%; Uptake ratio [21]: 2100; ID/g [33]: 0.03%; Uptake ratio [22]: 254; ID/g [34]: 0.07%; ID/g [23]: 0.76%
